Experimental data published in ChEMBL document CHEMBL4602731, “A γ-Lactam Siderophore Antibiotic Effective against Multidrug-Resistant Gram-Negative Bacilli” (J Med Chem, 2020).
pIC50: −log10 of the molar value. Values after ≈ are worked out from the molar mass of the structure shown.

How the values were obtained:
Pseudomonas aeruginosa [1] = assay: Antimicrobial activity against Pseudomonas aeruginosa clinical isolates by standard broth microdilution method; type: functional
Klebsiella pneumoniae = assay: Antimicrobial activity against Klebsiella pneumoniae clinical isolates by standard broth microdilution method; type: functional
Escherichia coli = assay: Antimicrobial activity against Escherichia coli clinical isolates by standard broth microdilution method; type: functional
[2] = biological target: Penicillin-binding protein 3 (Pseudomonas aeruginosa) (UniProt Q51504); assay: Stabilization of Pseudomonas aeruginosa PBP3 assessed as melting temperature at 0.2 mM by DSF thermal shift assay (reference value: 44.1 +/- 0.14 degC)
How it was run: (§1)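 Ligand at […], ceftazidime at 0.2 mM as positive control; no-ligand control with 1% DMSO. Derivative of fluorescence change plotted against temperature.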

Pseudomonas aeruginosa [3] = assay: Antimicrobial activity against Pseudomonas aeruginosa clinical isolate in absence of iron by standard broth microdilution method
Pseudomonas aeruginosa [4] = assay: Antimicrobial activity against Pseudomonas aeruginosa clinical isolate in presence of 1 ug/ml iron by standard broth microdilution method
Pseudomonas aeruginosa [5] = assay: Antimicrobial activity against Pseudomonas aeruginosa clinical isolate in presence of 10 ug/ml iron by standard broth microdilution method
Pseudomonas aeruginosa [6] = assay: Antimicrobial activity against Pseudomonas aeruginosa clinical isolate in presence of 0.1 ug/ml iron by standard broth microdilution method
[7] = Stability in pH 7.5 phosphate buffer assessed as compound hydrolysis measured 24 hrs after reconstitution; type: physicochemical; details: read-out: Drug degradation
Pseudomonas aeruginosa [8] = assay: Antimicrobial activity against Pseudomonas aeruginosa PAO1 in presence of 0.1 ug/ml iron by standard broth microdilution method; type: functional
How it was run: (§2)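 CLSI broth microdilution in iron-depleted cation-adjusted Mueller–Hinton broth, made by cation-exchange resin treatment, with an inoculum of 6 × 10^4 CFU/mL. For the iron series, soluble iron is added to the depleted medium. Total iron in the tested media is expected to be 0.02, 0.12, 1.02 and 10.02 μg/mL.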

Pseudomonas aeruginosa [9] = assay: Antimicrobial activity against Pseudomonas aeruginosa PAO1 in presence of 1 ug/ml iron by standard broth microdilution method; type: functional
How it was run: (§3)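 MICs by CLSI broth microdilution, inoculum 6 × 10^4 CFU/mL, in cation-adjusted Mueller–Hinton broth iron-depleted with cation-exchange resin (reported to leave 0.02 μg/mL iron). Soluble iron added back; total media iron expected 0.02, 0.12, 1.02 and 10.02 μg/mL.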

Pseudomonas aeruginosa [10] = assay: Antimicrobial activity against Pseudomonas aeruginosa PAO1 in presence of 10 ug/ml iron by standard broth microdilution method; type: functional; how it was run: as §3
[11] = Solubility in pH 7.5 phosphate buffer by nephelometry; type: physicochemical
How it was run: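 Solubility in pH 7.5 phosphate buffer, measured by nephelometry.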

[12] = Stability in pH 7.5 phosphate buffer assessed as compound hydrolysis after 2 weeks at room temperature; type: physicochemical; details: read-out: Drug degradation
[13] = Half life human liver microsomes; type: ADME, Microsome
[14] = Half life CD1 mouse liver microsomes; type: ADME, Microsome
Cytochrome P450 = assay: Inhibition of CYP450 (unknown origin) at 30 uM; type: ADME, protein assay; details: human
[15] = Plasma concentration CD1 mouse at 50 mg/kg, iv after 2 hrs by HPLC-MS/MS analysis; type: ADME, organism-based
How it was run: (§4)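 CD-1 mice, single IV dose of 50 mg/kg, parallel sampling in groups of 24 animals. Blood is taken by cardiac puncture under isoflurane into lithium heparin or K2EDTA tubes and spun at 2500 × g for 15 min at 4 °C. Plasma is precipitated with acetonitrile and run on HPLC-MS/MS against a spiked-plasma calibration curve with internal standard. Parameters come from noncompartmental analysis.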

Hepatocyte = assay: Toxicity in human primary hepatocytes at 100 uM incubated for 72 hrs; type: cell-based
How it was run: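 Primary human hepatocytes exposed to compound at a maximum of 100 μM for 72 h.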

[16] = biological target: Prostaglandin G/H synthase 1 (Homo sapiens) (UniProt P23219); assay: Inhibition of COX1 (unknown origin) at 30 uM relative to control
How it was run: (§5)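 Safety panel of 44 enzymes, receptors and channels, with compound tested at 30 μM. Percent inhibition is measured.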

[17] = biological target: cGMP-inhibited 3',5'-cyclic phosphodiesterase 3A (Homo sapiens) (UniProt Q14432); assay: Inhibition of PDE3A (unknown origin) at 30 uM relative to control; how it was run: as §5
[18] = biological target: Voltage-gated inwardly rectifying potassium channel KCNH2 (Homo sapiens, UniProt Q12809); assay: Binding affinity to human ERG at 30 uM
[19] = biological target: Penicillin-binding protein 3 (Pseudomonas aeruginosa, UniProt Q51504); assay: Inhibition of Pseudomonas aeruginosa PBP3 assessed as reduction in fluorescence intensity of bocillin labeled protein pre-incubated for 20 mins before bocillin addition by SDS-PAGE analysis
[20] = biological target: Penicillin-binding protein 3 (Pseudomonas aeruginosa) (UniProt Q51504); assay: Stabilization of Pseudomonas aeruginosa PBP3 assessed as melting temperature at 1 mM by DSF thermal shift assay (reference value: 44.1 +/- 0.14 degC); how it was run: as §1
[21] = biological target: Penicillin-binding protein 3 (Pseudomonas aeruginosa) (UniProt Q51504); assay: Stabilization of Pseudomonas aeruginosa PBP3 assessed as increase in melting temperature at 1 mM by DSF thermal shift assay
[22] = Half life in CD1 mouse at 50 mg/kg, iv after 2 hrs by HPLC-MS/MS analysis; type: ADME, organism-based; details: in vivo; how it was run: as §4
[23] = Initial drug concentration in CD1 mouse at 50 mg/kg, iv after 2 hrs by HPLC-MS/MS analysis; type: ADME, organism-based; details: in vivo; how it was run: as §4
[24] = AUClast in CD1 mouse at 50 mg/kg, iv after 2 hrs by HPLC-MS/MS analysis; type: ADME, organism-based; parameters: time < 2 hr, dose 50 mg/kg, route intravenous; details: in vivo; how it was run: as §4
[25] = AUC (infinity) in CD1 mouse at 50 mg/kg, iv after 2 hrs by HPLC-MS/MS analysis; type: ADME, organism-based; parameters: dose 50 mg/kg, route intravenous, time infinity; details: in vivo; how it was run: as §4
[26] = AUC (extrapolated) in CD1 mouse at 50 mg/kg, iv after 2 hrs by HPLC-MS/MS analysis; type: ADME, organism-based; details: in vivo; how it was run: as §4
[27] = Volume of distribution at steady state in CD1 mouse at 50 mg/kg, iv after 2 hrs by HPLC-MS/MS analysis; type: ADME, organism-based; details: in vivo; how it was run: as §4
[28] = Substrate activity at NDM-1 (unknown origin) assessed as Kcat for compound hydrolysis by diode array spectrophotometry; type: ADME; details: bacteria
How it was run: (§6)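 The compound is the substrate, in molar excess for pseudo-first-order conditions. Hydrolysis is followed spectrophotometrically at Δε336 = −5500 M−1 cm−1 in a 1 cm quartz cuvette.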

[29] = Substrate activity at NDM-1 (unknown origin) assessed as Kcat/Km ratio for compound hydrolysis by diode array spectrophotometry; type: ADME; details: bacteria; how it was run: as §6
[30] = Substrate activity at VIM-2 (unknown origin) assessed as Kcat for compound hydrolysis by diode array spectrophotometry; type: ADME; details: bacteria
[31] = Substrate activity at VIM-2 (unknown origin) assessed as Kcat/Km ratio for compound hydrolysis by diode array spectrophotometry; type: ADME; details: bacteria
[32] = Substrate activity at IMP-1 (unknown origin) assessed as Kcat for compound hydrolysis by diode array spectrophotometry; type: ADME; details: bacteria
[33] = Substrate activity at IMP-1 (unknown origin) assessed as Kcat/Km ratio for compound hydrolysis by diode array spectrophotometry; type: ADME; details: bacteria
[34] = Substrate activity at KPC-2 (unknown origin) assessed as compound hydrolysis at 100 uM by diode array spectrophotometry; type: ADME; details: bacteria
[35] = Substrate activity at OXA-23 (unknown origin) assessed as compound hydrolysis at 100 uM by diode array spectrophotometry; type: ADME; details: bacteria
[36] = Substrate activity at OXA-24 (unknown origin) assessed as compound hydrolysis at 100 uM by diode array spectrophotometry; type: ADME; details: bacteria
[37] = Substrate activity at PER-2 (unknown origin) assessed as compound hydrolysis at 100 uM by diode array spectrophotometry; type: ADME; details: bacteria
Pseudomonas aeruginosa [38] = assay: Antimicrobial activity against Pseudomonas aeruginosa PAO1 in absence of iron by standard broth microdilution method; type: functional; how it was run: as §2
[39] = Inhibition of Acinetobacter baumanni PBP3 assessed as reduction in fluorescence intensity of bocillin labeled protein by SDS-PAGE analysis; parameters: species or system Acinetobacter baumannii

Chain of Penicillin-binding protein 3 (Pseudomonas aeruginosa) (Q51504 as listed by the source): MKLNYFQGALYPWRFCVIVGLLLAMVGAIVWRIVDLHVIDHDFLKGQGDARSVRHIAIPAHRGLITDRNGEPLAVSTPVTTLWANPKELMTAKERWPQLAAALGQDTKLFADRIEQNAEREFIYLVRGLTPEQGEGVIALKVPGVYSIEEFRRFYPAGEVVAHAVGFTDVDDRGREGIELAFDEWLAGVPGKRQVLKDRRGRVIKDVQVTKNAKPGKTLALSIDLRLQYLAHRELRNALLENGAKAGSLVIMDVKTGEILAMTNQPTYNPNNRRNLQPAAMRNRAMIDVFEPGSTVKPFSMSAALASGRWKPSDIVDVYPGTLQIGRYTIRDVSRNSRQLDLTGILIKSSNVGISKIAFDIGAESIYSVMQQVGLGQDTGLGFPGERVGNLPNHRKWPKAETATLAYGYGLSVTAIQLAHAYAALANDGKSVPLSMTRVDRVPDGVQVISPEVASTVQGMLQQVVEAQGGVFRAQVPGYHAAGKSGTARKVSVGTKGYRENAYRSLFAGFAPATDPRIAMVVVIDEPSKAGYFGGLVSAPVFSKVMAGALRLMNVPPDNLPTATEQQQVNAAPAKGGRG
Chain of Prostaglandin G/H synthase 1 (Homo sapiens) (P23219 whole entry): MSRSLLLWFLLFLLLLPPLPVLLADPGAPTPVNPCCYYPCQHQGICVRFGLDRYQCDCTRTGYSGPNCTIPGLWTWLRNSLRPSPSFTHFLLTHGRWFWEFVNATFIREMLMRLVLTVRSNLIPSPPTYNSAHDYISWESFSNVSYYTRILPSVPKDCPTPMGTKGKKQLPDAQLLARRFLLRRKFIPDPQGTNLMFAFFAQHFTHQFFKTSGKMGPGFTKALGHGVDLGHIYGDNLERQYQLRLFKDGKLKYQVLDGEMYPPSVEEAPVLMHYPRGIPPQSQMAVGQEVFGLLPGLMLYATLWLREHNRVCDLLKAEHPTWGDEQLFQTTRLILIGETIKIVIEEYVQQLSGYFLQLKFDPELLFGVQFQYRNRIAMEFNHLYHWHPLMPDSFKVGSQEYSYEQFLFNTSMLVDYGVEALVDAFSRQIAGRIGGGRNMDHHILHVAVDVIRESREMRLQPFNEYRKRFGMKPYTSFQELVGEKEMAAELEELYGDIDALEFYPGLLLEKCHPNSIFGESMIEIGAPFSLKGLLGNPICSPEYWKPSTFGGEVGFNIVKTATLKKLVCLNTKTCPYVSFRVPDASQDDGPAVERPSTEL
Chain of Penicillin-binding protein 3 (Q51504 whole entry): as the sequence (Q51504 as listed by the source) above
Chain of cGMP-inhibited 3',5'-cyclic phosphodiesterase 3A (Homo sapiens) (Q14432 whole entry): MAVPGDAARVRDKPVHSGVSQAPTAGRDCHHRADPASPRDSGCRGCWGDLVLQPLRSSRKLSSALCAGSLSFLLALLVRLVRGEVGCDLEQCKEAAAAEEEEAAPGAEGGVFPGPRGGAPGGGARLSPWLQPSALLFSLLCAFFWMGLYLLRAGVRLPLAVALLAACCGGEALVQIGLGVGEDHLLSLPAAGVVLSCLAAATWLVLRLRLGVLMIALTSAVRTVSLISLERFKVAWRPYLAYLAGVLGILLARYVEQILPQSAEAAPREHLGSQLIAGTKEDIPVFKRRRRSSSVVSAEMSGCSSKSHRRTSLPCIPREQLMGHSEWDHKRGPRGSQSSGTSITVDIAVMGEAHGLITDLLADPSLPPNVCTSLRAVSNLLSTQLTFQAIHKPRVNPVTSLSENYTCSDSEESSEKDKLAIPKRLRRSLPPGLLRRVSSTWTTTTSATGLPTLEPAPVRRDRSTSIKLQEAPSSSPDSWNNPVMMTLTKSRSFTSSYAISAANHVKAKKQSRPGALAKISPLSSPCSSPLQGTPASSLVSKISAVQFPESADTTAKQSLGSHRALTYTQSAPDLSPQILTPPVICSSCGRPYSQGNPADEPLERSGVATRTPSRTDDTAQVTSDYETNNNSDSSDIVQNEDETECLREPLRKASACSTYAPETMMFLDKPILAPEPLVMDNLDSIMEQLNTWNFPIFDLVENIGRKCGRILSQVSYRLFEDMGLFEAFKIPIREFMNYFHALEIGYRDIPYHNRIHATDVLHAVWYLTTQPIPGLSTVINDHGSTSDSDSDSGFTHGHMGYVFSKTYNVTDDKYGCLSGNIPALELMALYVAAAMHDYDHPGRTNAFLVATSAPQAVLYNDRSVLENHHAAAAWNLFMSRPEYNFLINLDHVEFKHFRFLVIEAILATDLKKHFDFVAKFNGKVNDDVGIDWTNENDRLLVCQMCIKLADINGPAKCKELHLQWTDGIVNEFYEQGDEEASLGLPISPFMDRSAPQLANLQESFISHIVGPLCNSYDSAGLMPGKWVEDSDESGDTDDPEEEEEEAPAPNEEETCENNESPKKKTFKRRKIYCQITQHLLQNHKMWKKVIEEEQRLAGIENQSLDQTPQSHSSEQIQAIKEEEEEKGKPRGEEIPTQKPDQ
Chain of Voltage-gated inwardly rectifying potassium channel KCNH2 (Q12809 whole entry): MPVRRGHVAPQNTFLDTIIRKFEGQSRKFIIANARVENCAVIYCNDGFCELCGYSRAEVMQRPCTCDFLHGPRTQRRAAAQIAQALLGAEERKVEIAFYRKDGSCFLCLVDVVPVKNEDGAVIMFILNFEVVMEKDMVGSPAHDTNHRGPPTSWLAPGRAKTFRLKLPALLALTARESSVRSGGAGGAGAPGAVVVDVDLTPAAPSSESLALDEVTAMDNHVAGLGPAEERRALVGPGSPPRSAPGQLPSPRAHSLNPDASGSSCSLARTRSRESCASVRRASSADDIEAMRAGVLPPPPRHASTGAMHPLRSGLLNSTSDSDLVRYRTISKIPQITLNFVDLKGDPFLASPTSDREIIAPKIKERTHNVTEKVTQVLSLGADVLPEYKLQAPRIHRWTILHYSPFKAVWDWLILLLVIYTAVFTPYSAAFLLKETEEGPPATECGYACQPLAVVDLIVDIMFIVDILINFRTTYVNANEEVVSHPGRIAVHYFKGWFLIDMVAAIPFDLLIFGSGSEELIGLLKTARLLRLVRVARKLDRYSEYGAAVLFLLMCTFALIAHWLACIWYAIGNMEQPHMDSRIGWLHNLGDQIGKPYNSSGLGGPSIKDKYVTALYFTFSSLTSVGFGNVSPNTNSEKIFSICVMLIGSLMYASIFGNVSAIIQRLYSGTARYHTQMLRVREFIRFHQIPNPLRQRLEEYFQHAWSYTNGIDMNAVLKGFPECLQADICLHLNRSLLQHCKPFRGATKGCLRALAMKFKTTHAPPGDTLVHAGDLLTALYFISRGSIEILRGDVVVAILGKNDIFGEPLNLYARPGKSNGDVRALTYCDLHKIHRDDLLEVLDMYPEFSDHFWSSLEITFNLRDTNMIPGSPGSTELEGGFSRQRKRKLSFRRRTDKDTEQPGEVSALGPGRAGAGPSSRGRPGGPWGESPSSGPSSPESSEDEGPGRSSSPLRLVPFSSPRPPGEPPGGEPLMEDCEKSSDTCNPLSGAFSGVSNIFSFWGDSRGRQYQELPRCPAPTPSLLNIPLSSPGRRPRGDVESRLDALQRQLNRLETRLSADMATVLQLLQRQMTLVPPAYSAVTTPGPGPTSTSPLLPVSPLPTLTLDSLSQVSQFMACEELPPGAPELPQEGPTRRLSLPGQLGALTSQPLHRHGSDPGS

With `CC(C)(O/N=C(\C(=O)N[C@@H]1C(=O)N2C(C(=O)[O-])=C(C[n+]3ccccc3)CS[C@H]12)c1csc(N)n1)C(=O)O` [CEFTAZIDIME] the MIC50 (Pseudomonas aeruginosa [1]) was 4 µg/mL (≈ 7.32 µM), the MIC90 (Pseudomonas aeruginosa [1]) was > 16 µg/mL and the MIC50 (Klebsiella pneumoniae) was > 64 µg/mL. The MIC90 (Klebsiella pneumoniae) was > 64 µg/mL, the MIC50 (Escherichia coli) was 2 µg/mL (≈ 3.66 µM) and the MIC90 (Escherichia coli) was > 16 µg/mL. It also gave a Tm [2] of 56.5 °C, an MIC (Pseudomonas aeruginosa [3]) of 1 µg/mL (≈ 1.83 µM) and an MIC (Pseudomonas aeruginosa [4]) of 1 µg/mL. The MIC (Pseudomonas aeruginosa [5]) was 1 µg/mL and the MIC (Pseudomonas aeruginosa [6]) was 1 µg/mL.
For `C[C@@H](O)[C@H]1C(=O)N2C(C(=O)O)=C(S[C@@H]3CN[C@H](C(=O)N(C)C)C3)[C@H](C)[C@H]12` [MEROPENEM], the MIC50 (Pseudomonas aeruginosa [1]) was 2 µg/mL (≈ 5.22 µM), the MIC90 (Pseudomonas aeruginosa [1]) was > 8 µg/mL and the MIC50 (Klebsiella pneumoniae) was 16 µg/mL (≈ 41.7 µM). The MIC90 (Klebsiella pneumoniae) was > 64 µg/mL, the MIC50 (Escherichia coli) was ≤ 1 µg/mL and the MIC90 (Escherichia coli) was 8 µg/mL (≈ 20.9 µM). The degraded at 24 h [7] was > 30%.
In the case of `CC(C)(O/N=C(\C(=O)N[C@H]1CN2CC(C(=O)NCCN3C(=O)c4cc(O)c(O)cc4C3=O)=C(C(=O)O)N2C1=O)c1csc(N)n1)C(=O)O`, the MIC50 (Pseudomonas aeruginosa [1]) was 1 µg/mL (≈ 1.46 µM), the MIC90 (Pseudomonas aeruginosa [1]) was 8 µg/mL (≈ 11.7 µM) and the MIC50 (Klebsiella pneumoniae) was 1 µg/mL (≈ 1.46 µM). It also gave an MIC50 (Escherichia coli) of 1 µg/mL (≈ 1.46 µM), an MIC (Pseudomonas aeruginosa [8]) of 2 µg/mL and an MIC (Pseudomonas aeruginosa [9]) of 16 µg/mL. The MIC (Pseudomonas aeruginosa [10]) was > 16 µg/mL, the solubility kinetic [11] was > 100 µM and the degraded at 336 h [12] was 4%. For the same compound, the t1/2 [13] was > 1 h, the t1/2 [14] was > 1 h and the “inhibition (INH)” value (Cytochrome P450) was “Not Active”. The concentration at 2 h [15] was 1400 ng/mL, the Activity (Hepatocyte) was “Non-Toxic” and the inhibition [16] was 63%. For the same compound, the inhibition [17] was 66%, the Activity [18] was “Not Active” and the pIC50 [19] was 5.60. It also gave a Tm [20] of 51 °C, a ΔTm [21] of 7 °C and a t1/2 [22] of 11 h. For the same compound, the C0 [23] was 200844 ng/mL, the AUClast [24] was 55866 ng·h/mL and the AUC [25] was 57791 ng·h/mL. The “%AUCextra” value [26] was 3%, the Vdss [27] was 2 L/kg and the Kcat [28] was 7 s⁻¹. The Kcat/Km [29] was 20000 M⁻¹ s⁻¹, the Kcat [30] was 20 s⁻¹ and the Kcat/Km [31] was 20000 M⁻¹ s⁻¹. The Kcat [32] was 5 s⁻¹, the Kcat/Km [33] was 70000 M⁻¹ s⁻¹ and the Activity [34] was “Not Active”. The Activity [35] was “Not Active”, the Activity [36] was “Not Active” and the Activity [37] was “Not Active”. The MIC (Pseudomonas aeruginosa [3]) was 0.5 µg/mL (≈ 0.728 µM), the MIC (Pseudomonas aeruginosa [4]) was > 16 µg/mL and the MIC (Pseudomonas aeruginosa [5]) was > 16 µg/mL.
For `C[C@@H](O)[C@H]1C(=O)N2C(C(=O)O)=C(SCCN=CN)C[C@H]12` [IMIPENEM ANHYDROUS], the Kcat [30] was 57 s⁻¹, the Kcat/Km [31] was 6.7e+06 M⁻¹ s⁻¹ and the Kcat [32] was 36 s⁻¹. It also gave a Kcat/Km [33] of 3.2e+06 M⁻¹ s⁻¹.
In the case of `CC(C)(O/N=C(\C(=O)N[C@@H]1C(=O)N2C(C(=O)[O-])=C(C[N+]3(CCNC(=O)c4ccc(O)c(O)c4Cl)CCCC3)CS[C@H]12)c1csc(N)n1)C(=O)O` [CEFIDEROCOL], the MIC (Pseudomonas aeruginosa [38]) was 0.06 µg/mL (≈ 0.0798 µM), the MIC (Pseudomonas aeruginosa [9]) was 0.5 µg/mL and the MIC (Pseudomonas aeruginosa [10]) was 2 µg/mL. The MIC (Pseudomonas aeruginosa [3]) was 0.13 µg/mL (≈ 0.173 µM), the MIC (Pseudomonas aeruginosa [4]) was 0.25 µg/mL and the MIC (Pseudomonas aeruginosa [5]) was 1 µg/mL. The MIC (Pseudomonas aeruginosa [6]) was 0.13 µg/mL.
In the case of `NC(=O)[C@@H]1CC[C@@H]2CN1C(=O)N2OS(=O)(=O)O` [AVIBACTAM], the MIC50 (Pseudomonas aeruginosa [1]) was 4 µg/mL (≈ 15.1 µM), the MIC90 (Pseudomonas aeruginosa [1]) was > 32 µg/mL and the MIC50 (Klebsiella pneumoniae) was 0.5 µg/mL (≈ 1.89 µM). The MIC90 (Klebsiella pneumoniae) was 2 µg/mL (≈ 7.54 µM).
Compound `C[C@@H](O)[C@H]1C(=O)N2C(C(=O)O)=C(S[C@@H]3CN[C@H](CNS(N)(=O)=O)C3)[C@H](C)[C@H]12` [DORIPENEM] has a pIC50 [39] of 5.64.
